Results published in ChEMBL document CHEMBL1132289, “Novel potent and selective central 5-HT3 receptor ligands provided with different intrinsic efficacy. 2. Molecular basis of the intrinsic efficacy of arylpiperazine derivatives at the central 5-HT3 receptors” (J Med Chem, 1999).

Key:
[1] = target: T1, Serotonin 3 (5-HT3) receptor (Rattus norvegicus) (UniProt P35563+Q9JJ16); experiment: Intrinsic efficacy against 5-hydroxytryptamine 3 receptor; PA means partial agonist; assay type: functional; details: filed as partial agonist
Procedure, shortened: (§1)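 NG 108-15 cells grown 2 days, washed, then exposed 10 min at 37 °C to buffer containing 10 mM guanidinium, [14C]guanidinium, 10 μM substance P, and/or 1 μM 5-HT, with eight drug concentrations. Cells lysed in NaOH, then scintillation counting. EC50 for agonists, IC50 for antagonists. Triplicate per concentration.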

[2] = target: T2, Serotonin 3 (5-HT3) receptor (Rattus norvegicus, UniProt P35563+Q9JJ16); experiment: Inhibition of [3H]granisetron binding to 5-hydroxytryptamine 3 receptor (5-HT 3 receptor) of rat cortex and hippocampus tissue; assay type: tissue-based
T2 sequence (P35563 whole entry): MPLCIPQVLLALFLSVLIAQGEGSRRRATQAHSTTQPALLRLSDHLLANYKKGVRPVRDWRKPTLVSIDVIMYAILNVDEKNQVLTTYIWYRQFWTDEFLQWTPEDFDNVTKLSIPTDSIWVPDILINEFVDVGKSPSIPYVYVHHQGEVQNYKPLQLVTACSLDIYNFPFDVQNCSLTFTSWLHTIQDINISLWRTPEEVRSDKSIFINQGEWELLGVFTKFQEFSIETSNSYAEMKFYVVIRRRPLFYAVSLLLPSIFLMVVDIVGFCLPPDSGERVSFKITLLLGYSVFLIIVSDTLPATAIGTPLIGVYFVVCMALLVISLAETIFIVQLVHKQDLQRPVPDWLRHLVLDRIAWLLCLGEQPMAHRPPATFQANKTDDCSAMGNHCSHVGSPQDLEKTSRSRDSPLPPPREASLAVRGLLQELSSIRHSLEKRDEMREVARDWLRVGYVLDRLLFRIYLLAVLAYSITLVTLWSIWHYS
T2 sequence (Q9JJ16 whole entry): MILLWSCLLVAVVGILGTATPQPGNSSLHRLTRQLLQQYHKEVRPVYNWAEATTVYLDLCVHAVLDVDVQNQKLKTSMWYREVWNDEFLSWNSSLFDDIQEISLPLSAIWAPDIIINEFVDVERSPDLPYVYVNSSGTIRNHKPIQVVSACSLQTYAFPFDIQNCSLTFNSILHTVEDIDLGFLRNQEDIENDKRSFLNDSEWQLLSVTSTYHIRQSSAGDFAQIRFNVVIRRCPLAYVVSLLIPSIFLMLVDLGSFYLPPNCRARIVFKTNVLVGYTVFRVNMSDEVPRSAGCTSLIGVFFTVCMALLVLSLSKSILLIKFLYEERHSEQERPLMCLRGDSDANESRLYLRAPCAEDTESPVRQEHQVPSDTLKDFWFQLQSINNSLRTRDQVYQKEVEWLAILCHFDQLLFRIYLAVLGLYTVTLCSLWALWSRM

[3] = target: T1, Serotonin 3 (5-HT3) receptor (Rattus norvegicus); experiment: Intrinsic efficacy for rat 5-hydroxytryptamine 3 receptor; assay type: protein-complex assay; details: filed as antagonist
[4] = tested on: NG108-15; experiment: (§2) Quantitative effect on the [14C]guanidinium accumulation in NG 108-15 cells (mouse neuroblastoma and rat glioma hybrid cells); assay type: functional, cell-based; details: Murinae
[5] = target: T1, Serotonin 3 (5-HT3) receptor (Rattus norvegicus); experiment: Intrinsic efficacy against 5-hydroxytryptamine 3 receptor; A means pure agonist; assay type: functional; details: filed as agonist
Procedure, shortened: (§3)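 Mouse neuroblastoma × rat glioma NG 108-15 cells grown 2 days in DMEM; washed, then incubated 10 min at 37 °C in guanidinium buffer B (135 mM NaCl, 10 mM guanidinium, pH 7.4) with […] [14C]guanidinium, 10 μM substance P, 1 μM 5-HT where indicated, eight drug concentrations; ice-cold choline wash, NaOH lysis, scintillation counting. Triplicates; EC50 (agonists/partial agonists) or IC50 (antagonists).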

[6] = tested on: NG108-15; experiment: as §2; assay type: functional, cell-based; details: Murinae; procedure, shortened: as §1; remark: listed apart in the source
[7] = target: T3, 5-hydroxytryptamine receptor 1A (Rattus norvegicus, UniProt P19327); experiment: Binding affinity against 5-hydroxytryptamine 1A receptor of rat hippocampus tissue.; assay type: tissue-based
T3 sequence (P19327 whole entry): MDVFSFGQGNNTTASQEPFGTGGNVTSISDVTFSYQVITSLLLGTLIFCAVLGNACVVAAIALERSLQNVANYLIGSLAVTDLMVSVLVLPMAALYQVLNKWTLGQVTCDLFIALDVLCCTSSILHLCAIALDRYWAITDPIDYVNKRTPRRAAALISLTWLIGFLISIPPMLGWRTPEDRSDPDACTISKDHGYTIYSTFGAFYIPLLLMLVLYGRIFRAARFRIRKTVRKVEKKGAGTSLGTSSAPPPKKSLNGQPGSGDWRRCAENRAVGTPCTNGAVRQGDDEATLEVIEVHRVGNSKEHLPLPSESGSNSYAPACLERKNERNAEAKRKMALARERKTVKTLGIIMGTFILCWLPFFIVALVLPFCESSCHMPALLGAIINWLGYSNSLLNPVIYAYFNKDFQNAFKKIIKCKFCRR
Procedure, shortened: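 Rat tissue homogenized in ice-cold 50 mM Tris HCl, resuspended in 50 mM Tris HCl pH 7.4. [3H]8-OH-DPAT 0.5 nM final, 4 mg tissue/sample, 0.5 mL incubation. Stopped by vacuum filtration through GF/B filters, scintillation counting. Mean ± SEM of three determinations.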

[8] = target: T4, 5-hydroxytryptamine receptor 1B (Rattus norvegicus, UniProt P28564); experiment: Binding affinity against 5-hydroxytryptamine 1B receptor of rat striatum; assay type: tissue-based
T4 sequence (P28564 whole entry): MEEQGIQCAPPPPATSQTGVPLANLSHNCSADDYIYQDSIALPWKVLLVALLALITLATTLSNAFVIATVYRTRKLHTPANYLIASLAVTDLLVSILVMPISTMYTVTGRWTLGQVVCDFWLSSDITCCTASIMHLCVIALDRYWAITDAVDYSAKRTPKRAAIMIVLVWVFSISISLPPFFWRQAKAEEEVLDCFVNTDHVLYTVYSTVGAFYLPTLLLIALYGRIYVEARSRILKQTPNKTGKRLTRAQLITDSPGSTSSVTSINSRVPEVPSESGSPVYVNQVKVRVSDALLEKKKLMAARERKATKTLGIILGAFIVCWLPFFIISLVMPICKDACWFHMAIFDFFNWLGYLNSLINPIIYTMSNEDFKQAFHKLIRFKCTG
Procedure, shortened: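 [3H]5-HT 2.3 nM final, 14 mg tissue/sample, 1.0 mL, in 50 mM Tris HCl pH 7.7 with 10 μM pargyline, 4 mM CaCl2 and 0.1% ascorbic acid. Filtration through GF/B filters, scintillation counting. […] Mean ± SEM of three determinations.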

[9] = target: T5, 5-hydroxytryptamine receptor 2C (Rattus norvegicus, UniProt P08909); experiment: Binding affinity against 5-hydroxytryptamine 2C receptor of rat cortex; assay type: tissue-based
T5 sequence (P08909 whole entry): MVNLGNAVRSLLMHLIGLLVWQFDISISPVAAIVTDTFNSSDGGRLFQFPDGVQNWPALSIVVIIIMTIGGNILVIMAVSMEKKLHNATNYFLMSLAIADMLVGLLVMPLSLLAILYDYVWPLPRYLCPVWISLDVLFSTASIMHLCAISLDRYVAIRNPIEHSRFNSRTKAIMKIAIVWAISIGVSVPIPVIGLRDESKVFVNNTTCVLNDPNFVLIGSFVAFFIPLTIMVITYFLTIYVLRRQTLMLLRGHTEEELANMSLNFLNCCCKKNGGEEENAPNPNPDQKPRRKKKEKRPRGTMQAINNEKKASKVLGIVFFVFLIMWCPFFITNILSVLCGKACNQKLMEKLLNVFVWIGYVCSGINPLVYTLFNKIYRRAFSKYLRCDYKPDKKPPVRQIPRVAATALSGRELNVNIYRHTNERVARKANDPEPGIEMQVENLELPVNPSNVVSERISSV

[10] = target: T6, 5-hydroxytryptamine receptor 2A (Rattus norvegicus, UniProt P14842); experiment: Binding affinity against 5-hydroxytryptamine 2A receptor of rat pre-frontal cortex; assay type: tissue-based
T6 sequence (P14842 whole entry): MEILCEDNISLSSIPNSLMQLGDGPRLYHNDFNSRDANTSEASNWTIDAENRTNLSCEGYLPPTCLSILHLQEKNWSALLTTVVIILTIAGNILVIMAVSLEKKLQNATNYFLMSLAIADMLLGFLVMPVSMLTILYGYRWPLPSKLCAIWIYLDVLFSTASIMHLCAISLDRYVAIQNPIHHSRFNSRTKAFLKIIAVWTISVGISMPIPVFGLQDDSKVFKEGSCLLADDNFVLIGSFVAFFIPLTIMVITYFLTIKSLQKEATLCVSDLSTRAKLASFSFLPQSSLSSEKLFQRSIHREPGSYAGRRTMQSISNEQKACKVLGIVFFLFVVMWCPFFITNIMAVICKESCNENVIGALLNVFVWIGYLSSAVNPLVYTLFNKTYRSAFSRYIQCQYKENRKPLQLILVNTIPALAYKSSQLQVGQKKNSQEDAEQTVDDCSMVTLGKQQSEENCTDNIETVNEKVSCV
Procedure, shortened: (§4)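 Membranes incubated with [3H]ketanserin 0.5 nM final, 8 mg tissue/sample, 0.5 mL, 50 mM Tris HCl pH 7.7. Filtration through GF/B filters, then scintillation counting. […] Mean ± SEM of three determinations.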

[11] = target: Sodium-dependent serotonin transporter (Rattus norvegicus, UniProt P31652); experiment: Binding affinity towards Serotonin transporter was determined in rat forebrain membrane; assay type: cell membranes
Chain of Sodium-dependent serotonin transporter (P31652 whole entry): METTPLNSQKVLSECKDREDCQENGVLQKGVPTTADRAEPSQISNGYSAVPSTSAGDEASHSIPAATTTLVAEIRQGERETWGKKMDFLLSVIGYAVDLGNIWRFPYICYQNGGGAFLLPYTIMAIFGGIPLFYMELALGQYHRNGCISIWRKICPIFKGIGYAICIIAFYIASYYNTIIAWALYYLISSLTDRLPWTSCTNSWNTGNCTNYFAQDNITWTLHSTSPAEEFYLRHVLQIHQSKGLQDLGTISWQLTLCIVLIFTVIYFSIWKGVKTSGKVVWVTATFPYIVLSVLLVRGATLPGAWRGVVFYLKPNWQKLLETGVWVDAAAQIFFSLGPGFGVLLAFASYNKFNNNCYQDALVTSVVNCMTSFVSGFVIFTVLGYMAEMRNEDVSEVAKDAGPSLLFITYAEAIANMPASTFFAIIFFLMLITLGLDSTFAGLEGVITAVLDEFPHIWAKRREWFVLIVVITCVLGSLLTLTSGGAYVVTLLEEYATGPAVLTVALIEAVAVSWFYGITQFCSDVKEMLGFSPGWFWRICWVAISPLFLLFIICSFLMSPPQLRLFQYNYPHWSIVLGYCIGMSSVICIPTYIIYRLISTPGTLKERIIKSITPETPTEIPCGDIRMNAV
Procedure, shortened: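 Membranes stored at -80 °C. [3H]paroxetine 0.1 nM final, 2 mg tissue/sample, 2.0 mL, in 50 mM Tris HCl pH 7.4 with 120 mM NaCl and 5 mM KCl. Filters presoaked in 0.5% poly(ethylenimine). Mean ± SEM of three determinations.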

[12] = target: T2, Serotonin 3 (5-HT3) receptor; experiment: Inhibition of [3H]granisetron binding to 5-hydroxytryptamine 3 receptor of rat cortical membrane
[13] = target: T4, 5-hydroxytryptamine receptor 1B; experiment: Binding affinity against 5-hydroxytryptamine 1B receptor of rat striatum.; assay type: tissue-based
[14] = target: T5, 5-hydroxytryptamine receptor 2C; experiment: Binding affinity against 5-hydroxytryptamine 2C receptor of rat cortex.
[15] = target: T6, 5-hydroxytryptamine receptor 2A; experiment: Binding affinity against 5-hydroxytryptamine 2A receptor of rat pre-frontal cortex.; procedure, shortened: as §4
[16] = tested on: NG108-15; experiment: Quantitative effect on the [14C]guanidinium accumulation in NG 108-15 cells.; assay type: functional, cell-based; details: Murinae; procedure, shortened: as §3

SMILES: CCCN(CCC)C(=O)c1c(N2CCN(C)CC2)nc2cccc3c2c1-c1ccccc1-3
- Intrinsic efficacy [1]: Partial agonist
- Ki [2]: 3 nM

SMILES: CN1CCN(c2nc3ccccc3c3c2CC2CCC3C2)CC1 (stereo not drawn)
- Intrinsic efficacy [3]: Antagonist
- IC50 [4]: 8 nM

SMILES: CCCCOC(=O)c1c(N2CCN(C)CC2)nc2cccc3c2c1-c1ccccc1-3
- Ki [2]: 78 nM

SMILES: c1ccc2c(c1)ccc1c(N3CCOCC3)nccc12
- Ki [2]: 4900 nM

SMILES: CN1CCN(c2nccc3c2CCc2ccccc2-3)CC1
- Intrinsic efficacy [5]: Agonist
- Ki [2]: 16 nM
- EC50 [6]: 7 nM

SMILES: CN1CCN(c2nc3ccccc3c(-c3ccccc3)c2COC(=O)c2ccccc2)CC1
- Ki [7]: 4100 nM
- Ki [8]: 7600 nM
- Intrinsic efficacy [3]: Antagonist
- Ki [2]: 8.8 nM
- Ki [9]: 31 nM
- Ki [10]: > 10000 nM
- IC50 [4]: 9 nM
- Ki [11]: 1100 nM

SMILES: CN1C2CCCC1CC(NC(=O)c1nn(C)c3ccccc13)C2 (stereo not drawn)
- Intrinsic efficacy [3]: Antagonist

SMILES: CN1CCN(c2nc3ccccc3c3c2CSc2ccccc2-3)CC1
- Ki [12]: 19 nM

SMILES: CN1CCN(c2cc(C34C[C@H]5C[C@@H](C3)C[C@@H](C4)C5)c3ccccc3n2)CC1
- Intrinsic efficacy [3]: Antagonist
- Ki [2]: 80 nM
- IC50 [4]: 80 nM

SMILES: CN1CCN(c2nc3ccccc3c3c2CCc2sccc2-3)CC1
- Ki [7]: 12000 nM
- Ki [13]: 1500 nM
- Intrinsic efficacy [3]: Antagonist
- Ki [12]: 5.7 nM
- Ki [14]: 420000 nM
- Ki [15]: 3100 nM
- IC50 [4]: 62 nM
- Ki [11]: 4600 nM

SMILES: CN1CCN(c2nc3ccccc3c3c2CCc2ccccc2-3)CC1
- Intrinsic efficacy [3]: Antagonist
- Ki [2]: 4.2 nM
- IC50 [4]: 4.6 nM

SMILES: CN1CCN(c2nc3ccccc3c3c2CCC2CCCCC32)CC1 (stereo not drawn)
- Intrinsic efficacy [3]: Antagonist
- Ki [12]: 29 nM
- IC50 [4]: 250 nM

SMILES: CN1CCN(c2nc3ccccc3c3c2CCCC3)CC1
- Intrinsic efficacy [1]: Partial agonist
- EC50 [6]: 0.25 nM

SMILES: CN1CCN(c2ccnc3c2ccc2ccccc23)CC1
- Ki [2]: 490 nM

SMILES: CN1CCN(c2cc3c4c(cccc4n2)-c2ccccc2-3)CC1
- Ki [7]: 24000 nM
- Ki [8]: 640 nM
- Intrinsic efficacy [1]: Partial agonist
- Ki [2]: 1.8 nM
- Ki [9]: > 10000 nM
- Ki [10]: 13000 nM
- EC50 [6]: 12 nM
- Ki [11]: 1600 nM

SMILES: CN1CCN(c2nc3c(c4c2CSc2ccccc2-4)CCCC3)CC1
- Ki [2]: 2700 nM

SMILES: c1ccc2c(c1)CCc1c(N3CCOCC3)nc3ccccc3c1-2
- Ki [12]: > 5300 nM

SMILES: NCCc1c[nH]c2ccc(O)cc12 [SEROTONIN]
- Intrinsic efficacy [5]: Agonist
- EC50 [16]: 298 nM

SMILES: CN1CCN(c2nc3ccccc3c3ccccc23)CC1
- Intrinsic efficacy [5]: Agonist
- EC50 [6]: 10 nM

SMILES: CN1CCN(c2nc3c(c4c2CCc2ccccc2-4)CCCC3)CC1
- Ki [2]: 2300 nM

SMILES: c1ccc2nc(N3CCNCC3)ccc2c1
- Intrinsic efficacy [5]: Agonist

SMILES: CCOC(=O)c1c(N2CCN(C)CC2)nc2cccc3c2c1-c1ccccc1-3
- Ki [2]: 3.9 nM

SMILES: CN1CCN(c2nc3ccccc3c3c2ccc2ccccc23)CC1
- Ki [12]: 46 nM

SMILES: CN1CCN(c2nccc3c2ccc2ccccc23)CC1
- Intrinsic efficacy [5]: Agonist
- Ki [2]: 29 nM
- EC50 [6]: 30 nM

SMILES: CN1CCN(c2nc3ccccc3c3c2C(=O)c2ccccc2-3)CC1
- Intrinsic efficacy [3]: Antagonist
- Ki [2]: 20 nM
- IC50 [4]: 139 nM
